From ChEMBL document CHEMBL2150851, “Selective nitrile inhibitors to modulate the proteolytic synergism of cathepsins S and F” (J Med Chem, 2012)

Key:
Cathepsin F [1] = target: T1, Cathepsin F (Homo sapiens, UniProt Q9UBX1); experiment: Inhibition of human recombinant cathepsin F using Z-Phe-Arg-AMC as substrate by fluorimetric analysis
T1 sequence (Q9UBX1 whole entry): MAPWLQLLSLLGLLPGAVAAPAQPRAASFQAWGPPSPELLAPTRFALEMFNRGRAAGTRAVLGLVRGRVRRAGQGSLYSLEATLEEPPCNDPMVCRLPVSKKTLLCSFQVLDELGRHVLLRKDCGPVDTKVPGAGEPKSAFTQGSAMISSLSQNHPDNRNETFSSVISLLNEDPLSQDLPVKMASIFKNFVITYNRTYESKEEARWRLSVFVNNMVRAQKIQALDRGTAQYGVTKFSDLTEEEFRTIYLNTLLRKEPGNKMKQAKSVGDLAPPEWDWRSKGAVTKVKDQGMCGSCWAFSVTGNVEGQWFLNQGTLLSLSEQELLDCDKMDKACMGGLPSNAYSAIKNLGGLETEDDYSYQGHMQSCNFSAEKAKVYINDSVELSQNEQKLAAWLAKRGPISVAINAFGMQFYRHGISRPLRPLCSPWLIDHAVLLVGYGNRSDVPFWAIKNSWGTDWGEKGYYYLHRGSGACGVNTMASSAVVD
Summary of the method: (§1)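 Human enzyme activity was followed with a chromogenic or fluorogenic peptide substrate, in duplicate experiments at five or more inhibitor concentrations. Mean steady-state rates were plotted against inhibitor concentration and fitted by nonlinear regression to give IC50. IC50 was then corrected to zero substrate concentration to give Ki. Standard errors of the regression are reported.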

Procathepsin L [2] = target: T2, Procathepsin L (Homo sapiens, UniProt P07711); experiment: Inhibition of human cathepsin L using Z-Phe-Arg-pNA as substrate by spectrophotometric analysis; details: TDE = time-dependent effect; summary of the method: as §1
Target sequence in this assay (P07711 114-333 limits assumed): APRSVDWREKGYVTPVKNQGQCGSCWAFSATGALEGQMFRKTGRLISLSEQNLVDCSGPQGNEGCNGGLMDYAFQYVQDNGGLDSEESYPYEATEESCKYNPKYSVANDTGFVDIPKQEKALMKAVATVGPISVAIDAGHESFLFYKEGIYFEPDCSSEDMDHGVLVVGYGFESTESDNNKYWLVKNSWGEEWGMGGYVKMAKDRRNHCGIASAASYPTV

[3] = target: T3, Cathepsin K (Homo sapiens) (UniProt P43235); experiment: Inhibition of human cathepsin K using Z-Leu-Arg-AMC as substrate by fluorimetric analysis; details: TDE = time-dependent effect; summary of the method: as §1
T3 sequence (whole entry): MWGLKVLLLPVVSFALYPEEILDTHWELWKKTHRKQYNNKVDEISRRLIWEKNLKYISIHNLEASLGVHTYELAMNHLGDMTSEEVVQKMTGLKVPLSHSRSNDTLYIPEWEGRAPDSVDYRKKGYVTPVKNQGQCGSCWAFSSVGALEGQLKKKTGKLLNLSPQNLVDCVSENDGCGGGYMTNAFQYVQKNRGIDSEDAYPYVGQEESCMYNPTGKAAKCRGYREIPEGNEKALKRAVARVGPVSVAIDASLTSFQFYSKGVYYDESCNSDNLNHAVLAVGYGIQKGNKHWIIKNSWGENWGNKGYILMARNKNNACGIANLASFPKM

Cathepsin B [4] = target: T4, Cathepsin B (Homo sapiens, UniProt P07858); experiment: Inhibition of human cathepsin B using Z-Arg-Arg-pNA as substrate by spectrophotometric analysis; details: TDE = time-dependent effect; summary of the method: as §1
Procathepsin L [5] = target: T2, Procathepsin L; experiment: Inhibition of human cathepsin L using Z-Phe-Arg-pNA as substrate after 80 mins by spectrophotometric analysis
Target sequence in this assay (P07711 whole entry): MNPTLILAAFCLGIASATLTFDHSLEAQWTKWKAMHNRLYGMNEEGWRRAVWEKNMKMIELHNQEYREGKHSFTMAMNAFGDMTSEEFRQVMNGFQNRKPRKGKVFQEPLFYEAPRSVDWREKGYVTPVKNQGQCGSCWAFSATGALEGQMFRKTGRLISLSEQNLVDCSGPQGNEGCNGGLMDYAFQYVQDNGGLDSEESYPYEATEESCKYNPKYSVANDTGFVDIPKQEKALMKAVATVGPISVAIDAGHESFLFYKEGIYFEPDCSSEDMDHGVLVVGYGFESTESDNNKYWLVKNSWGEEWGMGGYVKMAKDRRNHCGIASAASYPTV

Cathepsin S [6] = target: T5, Cathepsin S (Homo sapiens, UniProt P25774); experiment: Inhibition of human cathepsin S using Z-Phe-Val-Arg-pNA as substrate after 80 mins by spectrophotometric analysis
Cathepsin K [7] = target: T6, Cathepsin K (Homo sapiens, UniProt P43235); experiment: Inhibition of human cathepsin K using Z-Leu-Arg-AMC as substrate after 80 mins by fluorimetric analysis
T6 sequence (P43235 whole entry): T3 sequence (whole entry)

Cathepsin B [8] = target: T4, Cathepsin B; experiment: Inhibition of human cathepsin B using Z-Arg-Arg-pNA as substrate after 80 mins by spectrophotometric analysis
Cathepsin S [9] = target: T5, Cathepsin S; experiment: Inhibition of human cathepsin S using Z-Phe-Val-Arg-pNA as substrate after 10 mins by spectrophotometric analysis
Cathepsin K [10] = target: T6, Cathepsin K; experiment: Inhibition of human cathepsin K using Z-Leu-Arg-AMC as substrate after 10 mins by fluorimetric analysis
Cathepsin B [11] = target: T4, Cathepsin B; experiment: Inhibition of human cathepsin B using Z-Arg-Arg-pNA as substrate after 10 mins by spectrophotometric analysis
Cathepsin F [12] = target: T1, Cathepsin F; experiment: Inhibition of human recombinant cathepsin F using Z-Phe-Arg-AMC as substrate after 8 min by fluorimetric analysis
Procathepsin L [13] = target: T2, Procathepsin L; experiment: Inhibition of human cathepsin L using Z-Phe-Arg-pNA as substrate after 10 mins by spectrophotometric analysis
Target sequence in this assay (P07711 whole entry): as above

T5 sequence (P25774 whole entry): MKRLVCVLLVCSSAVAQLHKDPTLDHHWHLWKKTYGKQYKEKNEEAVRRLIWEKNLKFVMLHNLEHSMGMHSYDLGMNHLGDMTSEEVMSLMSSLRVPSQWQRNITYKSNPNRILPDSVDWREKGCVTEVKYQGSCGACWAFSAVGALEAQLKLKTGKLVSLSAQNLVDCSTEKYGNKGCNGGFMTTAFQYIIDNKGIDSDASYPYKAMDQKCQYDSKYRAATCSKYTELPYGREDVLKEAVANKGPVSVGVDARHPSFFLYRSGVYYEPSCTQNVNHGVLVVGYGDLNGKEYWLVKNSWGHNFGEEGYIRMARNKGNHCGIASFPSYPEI

Row | SMILES | Ki (Cathepsin F [1]) | inhibition (Procathepsin L [2]) | inhibition [3] | inhibition (Cathepsin B [4]) | Ki (Procathepsin L [5]) | Ki (Cathepsin S [6]) | Ki (Cathepsin K [7]) | Ki (Cathepsin B [8]) | Ki (Cathepsin S [9]) | Ki (Cathepsin K [10]) | Ki (Cathepsin B [11]) | Ki (Cathepsin F [12]) | Ki (Procathepsin L [13])
1 | CC(C)CS(=O)(=O)C[C@H](NC(=O)c1ccccc1)C(=O)N(C)N(C)C#N | 0.021 µM | tde | tde | tde | 0.015 µM | 0.00055 µM | 0.00066 µM | 0.0058 µM | – | – | – | – | –
2 | CC(C)CS(=O)(=O)CC(NC(=O)c1ccc(-c2ccsc2)s1)C(=O)NCC#N (racemic) | – | – | – | – | – | – | – | – | 0.061 µM | > 4 µM | 5.4 µM | > 4 µM | > 4 µM
3 | CC(C)CS(=O)(=O)CC(NC(=O)c1ccc(-c2nnn[nH]2)s1)C(=O)NCC#N (racemic) | – | – | – | – | – | – | – | – | 0.076 µM | > 4 µM | 34 µM | > 4 µM | > 4 µM
4 | CC(C)CS(=O)(=O)CC(NC(=O)c1ccc(-c2cccs2)cc1)C(=O)NCC#N (racemic) | – | – | – | – | – | – | – | – | 0.2 µM | > 4 µM | 3.9 µM | > 4 µM | > 4 µM
5 | CC(C)CS(=O)(=O)CC(NC(=O)c1ccc(-c2cccs2)s1)C(=O)NCC#N (racemic) | – | – | – | – | – | – | – | – | 0.094 µM | 1.1 µM | 3.4 µM | 3.2 µM | > 4 µM
6 | CC(C)CS(=O)(=O)CC(NC(=O)c1cc2ccccc2s1)C(=O)NCC#N (racemic) | – | – | – | – | – | – | – | – | 0.089 µM | > 4 µM | 6.8 µM | > 4 µM | > 4 µM
7 | CC(C)CS(=O)(=O)CC(NC(=O)c1cc2ccsc2s1)C(=O)NCC#N (racemic) | – | – | – | – | – | – | – | – | 0.1 µM | > 4 µM | 7.2 µM | > 4 µM | > 4 µM

Further compounds by falling Ki (Cathepsin S [9]), results first:

Row | Ki (Cathepsin F [1]) | inhibition (Procathepsin L [2]) | inhibition [3] | inhibition (Cathepsin B [4]) | Ki (Procathepsin L [5]) | Ki (Cathepsin S [6]) | Ki (Cathepsin K [7]) | Ki (Cathepsin B [8]) | Ki (Cathepsin S [9]) | Ki (Cathepsin K [10]) | Ki (Cathepsin B [11]) | Ki (Cathepsin F [12]) | Ki (Procathepsin L [13]) | SMILES
8 | – | – | – | – | – | – | – | – | 0.061 µM | > 4 µM | 5.1 µM | > 4 µM | > 4 µM | CC(C)CS(=O)(=O)CC(NC(=O)c1ccc(-c2ccccc2)s1)C(=O)NCC#N (racemic)
9 | – | – | – | – | – | – | – | – | 0.06 µM | > 4 µM | 6.4 µM | > 4 µM | > 4 µM | CC(C)CS(=O)(=O)CC(NC(=O)c1cc(-c2ccccc2)cs1)C(=O)NCC#N (racemic)
10 | – | – | – | – | – | – | – | – | 0.045 µM | > 40 µM | 24 µM | > 40 µM | > 40 µM | CC(C)CS(=O)(=O)CC(NC(=O)c1cccs1)C(=O)NCC#N (racemic)
11 | – | – | – | – | – | – | – | – | 0.04 µM | > 40 µM | 40 µM | > 40 µM | > 40 µM | CC(C)CS(=O)(=O)CC(NC(=O)c1ccccc1)C(=O)NCC#N (racemic)
12 | – | – | – | – | – | – | – | – | 0.033 µM | > 40 µM | 24 µM | > 40 µM | 37 µM | CC(C)CS(=O)(=O)C[C@H](NC(=O)c1ccccc1)C(=O)NCC#N
